Screening results from PubChem.
Most compounds without a hit are left out; they make up all but 3.7% or so of the library.
E-sel inducer: induces E-selectin expression in human endothelial cells; P16581; HUVEC E-selectin immunofluorescence imaging; normalized: neutral wells 0, TNF-alpha wells 100; activation, % at 7.58 µM; 260,000 compounds, 0.37% hits;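 active = mean E-selectin-positive cell signal at least 10% of the positive control, reached in at least 60% of replicates, without over 20% cell loss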
Target sequence (P16581 whole entry, looked up): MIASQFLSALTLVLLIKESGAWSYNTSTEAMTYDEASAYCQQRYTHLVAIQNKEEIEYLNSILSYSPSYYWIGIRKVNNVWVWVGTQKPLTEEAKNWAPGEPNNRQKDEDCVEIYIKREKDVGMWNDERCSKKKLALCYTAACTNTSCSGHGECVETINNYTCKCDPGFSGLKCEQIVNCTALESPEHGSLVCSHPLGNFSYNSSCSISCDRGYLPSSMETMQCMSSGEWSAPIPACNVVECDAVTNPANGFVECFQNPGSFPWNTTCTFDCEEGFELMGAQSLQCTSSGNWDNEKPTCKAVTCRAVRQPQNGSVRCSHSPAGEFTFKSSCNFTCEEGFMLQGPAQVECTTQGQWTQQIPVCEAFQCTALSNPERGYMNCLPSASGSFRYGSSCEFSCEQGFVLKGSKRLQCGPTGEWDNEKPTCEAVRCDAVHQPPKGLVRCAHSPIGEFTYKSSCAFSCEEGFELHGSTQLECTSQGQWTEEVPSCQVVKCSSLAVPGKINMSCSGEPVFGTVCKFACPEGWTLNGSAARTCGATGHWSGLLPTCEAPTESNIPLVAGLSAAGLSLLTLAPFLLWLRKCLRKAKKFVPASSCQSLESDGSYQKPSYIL
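Read-out: % PE-positive cells | Test system: HUVEC | Doses: One compound dose added by pin transfer | Buffer or medium: EGM-2 over gelatin coat | Signal: Immunofluorescence imaging | Benchmarks: TNF-alpha, DMSO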
DENV2 CPE rescue: protects cells from dengue virus 2 cytopathic effect | DENV2-infected cells, cytopathic effect rescue, plate reader | CPE inhibition, % at 9.99 µM | 350,000 compounds, 1.7% hits | AID 651640; in the data active = CPE inhibition above about 20%, passing the limit was not always enough; tested in BHK-21 cells;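 note: 0% = median of neutral control wells and 100% = median of positive control wells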
FGF22 binding: binders of recombinant human FGF22 by thermal shift | Q9HCT0 | SYPRO orange fluorescence; percent of sucrose octasulfate shift, DMSO zero | activity (Tm shift, normalised), % at 9.99 µM | 340,000 compounds, 1.5% hits;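 active = mean Tm shift, scaled 0 neutral to 100 positive control, at about 1.3% or above, every replicate too, limit read from the data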
F508del corr: CFTR F508del correction in bronchial cells | CFBE cells, YFP halide quenching; stimulated with forskolin plus potentiator P3; % fluorescence drop versus neutral controls | activity (quench increase), % at 7.58 µM | 350,000 compounds, 0.36% hits | AID 720511;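 active = mean added fluorescence quench of at least 8% versus neutral control, with both replicates also reaching 8%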;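 note: cells transiently co-express mutant CFTR-F508del with the halide-sensitive YFP; corrector assay measuring rescue of mutant channel to the surface after 24 h compound exposure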
ERAP1 HTS inh: inhibitors of human ERAP1 aminopeptidase; inhibition, % at 10.7 µM; AID 652197; 340,000 compounds, 0.15% hits; recombinant ERAP1, Leu-AMC fluorescence, 60 min; Q9NZ08;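 active = mean replicate inhibition of at least 30%, or all replicates individually reaching that 30% level; inactive = mean below 30% and not every replicate reaching it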;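 note: 0% = neutral control wells and 100% = L-leucinethiol positive control wells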
* = called active by the depositor; ? = inconclusive; / = no result shown.

SMILES	E-sel inducer	DENV2 CPE rescue	FGF22 binding	F508del corr	ERAP1 HTS inh
CNc1ccccc1NC(=O)CCn1c(=S)oc2ccccc21	-0.1	-1.9	0.3	-1.2	0.7
C[C@@H]1CCCCO[C@H](CN(C)Cc2ccccc2)[C@@H](C)CN([C@@H](C)CO)C(=O)c2cc(NC(=O)c3ccccc3)ccc2O1	/	54.0*	-0.4	-0.1	/
OC[C@H]1[C@H](c2ccc(-c3ccc(F)cc3)cc2)[C@@H]2CN(Cc3ccncc3)CCCCN12	-0.2	44.0*	-0.1	1.0	1.0
CC1(C)CC(=O)C=C(c2cccc(OC(=O)c3ccc(Br)cc3)c2)C1=O	-0.6	-2.4	0.3	-1.5	-0.3
O=C(CCNc1n[nH]c(=O)[nH]c1=O)N/N=C/c1ccc(C(F)(F)F)cc1	/	2.6	42.9*	0.5	2.7
COC(=O)c1ccc(C(=O)NC2CCCc3c2cnn3-c2ccc(C)c(C)c2)cc1 (stereo not drawn)	0.4	?	0.0	10.4*	-5.3
CNC[C@H]1Oc2ccc(NS(=O)(=O)c3ccc(C)cc3)cc2C(=O)N([C@@H](C)CO)C[C@H]1C	1.0	3.6	-0.2	0.1	-3.1
O=C(NCC[C@H]1CC[C@@H](NC(=O)C2CC2)[C@H](CO)O1)Nc1ccc(Cl)cc1	-0.1	4.2	-0.2	-1.3	0.3
COc1ccc(CN(C)C[C@H]2OCCCC[C@H](C)Oc3ccc(NC(=O)NC(C)C)cc3C(=O)N([C@H](C)CO)C[C@@H]2C)cc1	0.0	-10.0	-0.1	-1.5	0.1
O=C1CN(C(=O)COC(=O)CNS(=O)(=O)c2ccccc2)c2ccccc2N1	/	-0.1	43.4*	0.5	2.8
C[C@@H]1CCCCO[C@H](CN(C)S(=O)(=O)c2ccccc2)[C@@H](C)CN([C@@H](C)CO)C(=O)c2cc(NC(=O)NC3CCCCC3)ccc2O1	-0.2	-0.6	-0.4	2.0	2.9
COC(=O)C[C@H]1CC[C@H]2[C@@H](COc3ccc(NC(=O)c4cnccn4)cc3C(=O)N2C)O1	0.9	143.6*	-0.1	0.4	-2.6
CN1C(=O)c2cc(NC(=O)c3ccc4c(c3)OCO4)ccc2OC[C@@H]2O[C@@H](CC(=O)O)CC[C@H]21	1.9	-2.2	-0.6	-1.8	0.5
CN(CC(=O)Nc1ccc(F)c(F)c1F)c1ncnc2sccc12	/	30.6*	0.7	-2.1	1.1
OC[C@H]1[C@@H](c2ccc(-c3ccc(F)cc3)cc2)[C@@H]2CN(Cc3ccncc3)CCCCN12	0.2	16.6	-0.3	-2.7	1.7
CC(C)(O)/C=C/C[C@](C)(O)C1CC[C@]2(C)C1[C@H](O[C@H]1O[C@@H](CO)[C@H](O)[C@@H](O)[C@@H]1O)CC1[C@@]3(C)CC[C@H](O)C(C)(C)C3[C@@H](O)C[C@]12C (stereo partly drawn)	-0.2	42.1*	0.2	-4.3	/
COCCNC(=O)C1(C)CCCN(C(=O)c2ccc(-c3ccccc3)cc2)C1 (stereo not drawn)	-0.1	4.3	0.1	-3.7	-1.5
C[C@H](CO)N1C[C@H](C)[C@@H](CN(C)Cc2ccncc2)Oc2ccc(NS(=O)(=O)c3cn(C)cn3)cc2C1=O	/	-5.1	-0.2	2.8	0.5
COCC(=O)N1CCCCN2[C@H](C1)[C@H](c1ccc(C#Cc3ccccc3)cc1)[C@@H]2CO	0.0	39.9*	-0.1	3.5	-1.6
CCCC(=O)Nc1ccc2c(c1)OC[C@@H](C)N(C(=O)c1ccccn1)C[C@@H](C)[C@@H](OC)CN(C)C2=O	-0.2	21.0*	-0.1	0.5	-4.4
NC(=O)c1ccc(NC(=O)COc2ccc([N+](=O)[O-])cc2Cl)cc1	/	6.7	43.3*	0.9	-0.5
COc1ccc(S(=O)(=O)N(C)C[C@@H]2Oc3ccc(NS(=O)(=O)c4c(C)noc4C)cc3C(=O)N([C@@H](C)CO)C[C@@H]2C)cc1	4.6	-0.4	-0.3	-1.7	1.7
O=C(C[C@H]1C[C@@H]2c3cc(NC(=O)NC4CCCCC4)ccc3O[C@@H]2[C@@H](CO)O1)NCCc1ccccc1	0.4	37.2*	-0.1	-0.2	-4.9
CCN(CC)C(=O)N1CCN(S(=O)(=O)c2ccccc2)CC1	/	3.1	43.5*	0.9	-0.1
CCOC(=O)CN1CC23C=CC(O2)C(C(=O)NCc2ccc(F)cc2)C3C1=O (stereo not drawn)	/	-3.6	0.0	-0.3	-5.3
